Source: PubChem BioAssay (several laboratories)
Casp6 inh: blocks human caspase-6 cleavage activity. P55212. inhibition, % at 12.5 µM. AID 686996. purified caspase-6, Z-VEID-R110 cleavage fluorescence. hit rate 0.53% among 350,000;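 active = mean inhibition across replicates at least about 35%, with every replicate also reaching that limit, limit read from the data; inconclusive = only one of the two criteria met; inactive = neither criterion met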;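 note: 0% = median of neutral control wells and 100% = no fluorescence left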
Target sequence (P55212 24-179 limits assumed): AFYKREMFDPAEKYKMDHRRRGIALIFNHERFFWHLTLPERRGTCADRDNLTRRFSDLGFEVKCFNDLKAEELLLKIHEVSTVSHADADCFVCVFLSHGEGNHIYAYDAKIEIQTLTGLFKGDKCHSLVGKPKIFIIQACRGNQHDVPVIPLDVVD
Target sequence (P55212 194-293 limits assumed): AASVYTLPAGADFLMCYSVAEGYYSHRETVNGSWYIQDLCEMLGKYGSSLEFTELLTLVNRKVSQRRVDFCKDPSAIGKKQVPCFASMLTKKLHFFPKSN
Vif imaging: inhibitors of HIV Vif | HEK293T cells, Vif self-association by quenched fluorescence, imaging, 24 h | inhibition, % at 7.49 µM | hit rate 0.35% among 340,000; in the data active = inhibition above about 50%, passing the limit was not always enough; inconclusive = no clear call, values can overlap the other calls; inactive = below about 31%
Myeloid diff MLP: myeloid differentiation induction. ER-HoxA9 myeloid progenitors, lysozyme-GFP differentiation, flow cytometry. calls only at 10 µM. hit rate 1% among 360,000;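 active = normalized GFP-positive differentiation at or above the plate's own cutoff, the solvent-only control mean plus 3 SD; inconclusive = no clear call, values can overlap the other calls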;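 note: cells exposed to compound for four days before flow analysis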
T cell HTS: T cell immune modulators affecting CD8 T cell-vesicle binding. 2C CD8+ T cell-vesicle binding, flow cytometry; hits give low values. response (vesicle binding), % at 7 µM. hit rate 0.068% among 330,000. AID 2052;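 active = response, share of CD8 T cells binding vesicles, and their 90th percentile fluorescence all below set limits, cut at about 80% in these data, passing the limit was not always enough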;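 note: values below 100% mean blocked vesicle binding to the CD8+ T cells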
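System: murine 2C transgenic CD8+ T lymphocytes; also added: QL9-loaded Drosophila micro-vesicles; times: binding 1.5 h at 37 °C; measured by: flow cytometry, PE anti-B7-1 (FL2) versus Alexa647 anti-CD8 (FL8), PFA-fixed; control set: Peptide-free naked vesicles (low) and QL9 vesicles with 0.7% DMSO vehicle (high)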
* = called active by the depositor. Shown are actives, neighbours in structure and some others; about 1.4% of the full set was active somewhere.

What do the screens show for `CCCCCc1nc2c(C#N)c(-c3ccc(Cl)cc3)ccn2n1`?
Vif imaging: 1; Myeloid diff MLP: active; T cell HTS: 126

Results for Cc1ccccc1NC(=O)Cc1nc(COC(=O)c2ccc(S(C)(=O)=O)c([N+](=O)[O-])c2)cs1 ?
Casp6 inh: 3; Vif imaging: -1; Myeloid diff MLP: active; T cell HTS: 314

How did COCC(=O)Nc1ccc2c(c1)OC[C@@H](C)N(Cc1cccnc1)C[C@H](C)[C@H](OC)CN(C)C2=O do in these assays?
Casp6 inh: 1

Results for C=CCSc1ncnc2c1oc1nc3c(cc12)COC(C)(C)C3 ?
Casp6 inh: 1; Vif imaging: -2; Myeloid diff MLP: inactive; T cell HTS: 564

What do the screens show for `COc1ccc(C(=O)CCS(=O)(=O)c2ccc(C)cc2)cc1OC`?
Casp6 inh: 1; Vif imaging: 21; Myeloid diff MLP: inconclusive; T cell HTS: 201

How did CCCNC(=O)N(C)C[C@H]1Oc2cc(-c3cncnc3)ccc2S(=O)(=O)N([C@@H](C)CO)C[C@@H]1C do in these assays?
Casp6 inh: -2

How did CCOc1ccc(N=C(C)c2ccccc2O)cc1 do in these assays?
Casp6 inh: -2; Vif imaging: 7; Myeloid diff MLP: active; T cell HTS: 0

Results for C[C@@H]1CCCCO[C@@H](CN(C)C(=O)Nc2ccc(F)cc2)[C@@H](C)CN([C@H](C)CO)C(=O)c2cc(NC(=O)c3ccccc3)ccc2O1 ?
Casp6 inh: -1

Results for Cc1noc(/C=C/c2ccco2)c1S(=O)(=O)N1CCC(C(=O)NC(C)c2ccccc2)CC1 (configuration not stated) ?
Casp6 inh: 0; Vif imaging: 20; Myeloid diff MLP: active; T cell HTS: 410

How did COc1ccc2c3c(n(C)c2c1)[C@@H](CO)N(C(=O)CC1CC1)CC31CCN(C(=O)CC2CC2)CC1 do in these assays?
Casp6 inh: 2

How did C[C@H]1CN([C@@H](C)CO)C(=O)c2cc(-c3ccc(F)cc3)cnc2O[C@@H]1CN(C)C(=O)NC1CCCC1 do in these assays?
Casp6 inh: 0

What do the screens show for `CC(=O)NC[C@@H]1[C@@H](c2ccccc2)[C@H](CO)N1C(=O)Cc1cccnc1`?
Casp6 inh: 2

Results for CCC(=O)c1ccc(N2CCN(C(=O)c3ccccc3)CC2)c(F)c1 ?
Casp6 inh: 88*; Vif imaging: 2; Myeloid diff MLP: inactive; T cell HTS: 192

How did S=c1[nH]c2cc(Cl)c3cccnc3c2o1 do in these assays?
Casp6 inh: 51*; Vif imaging: -2; Myeloid diff MLP: inactive; T cell HTS: 214

Results for CN1C(=O)c2cc(NC(=O)C3CCOCC3)ccc2OC[C@@H]2O[C@H](CC(=O)NCc3ccc4c(c3)OCO4)CC[C@@H]21 ?
Casp6 inh: 1

Results for C[C@@H]1CN([C@H](C)CO)C(=O)Cc2cc(NC(=O)CCC(F)(F)F)ccc2O[C@H]1CN(C)Cc1ccc(C(=O)Nc2ccccc2N)cc1 ?
Casp6 inh: -1

How did O=C(CN1CCN(S(=O)(=O)c2ccc(F)cc2)CC1)Nc1ccc(F)cc1F do in these assays?
Casp6 inh: 1; Vif imaging: 9; Myeloid diff MLP: active; T cell HTS: 326

What do the screens show for `O=C(C[n+]1ccc(C(=O)NCc2ccccc2)cc1)c1ccc2c(c1)OCCO2`?
Casp6 inh: -3; Vif imaging: -3; Myeloid diff MLP: inactive; T cell HTS: 260

Results for O=C1C(c2ccc(F)cc2)N(Cc2ccc3c(c2)OCO3)C(=O)CN1C1CCCCCC1 (configuration not stated) ?
Vif imaging: 0; Myeloid diff MLP: inactive; T cell HTS: 373

Results for O=C(NC1CCS(=O)(=O)C1)c1cccc(Br)c1 (configuration not stated) ?
Casp6 inh: -1; Vif imaging: -1; Myeloid diff MLP: inactive; T cell HTS: 416

Results for CC/C(C)=N/NC(=O)c1[nH]c2ccc(C)cc2c1-c1ccccc1 ?
Casp6 inh: 2; Vif imaging: -2; Myeloid diff MLP: active; T cell HTS: 305

What do the screens show for `COc1cccc(S(=O)(=O)N2CC3(CN[C@@H](CO)c4[nH]c5cc(OC)ccc5c43)C2)c1`?
Casp6 inh: 0

What do the screens show for `Nc1nc(C(c2ccccc2)c2ccccc2)cs1`?
Casp6 inh: 8; Vif imaging: -7; Myeloid diff MLP: active; T cell HTS: 212

What do the screens show for `Cc1ccccc1NC(=S)N(Cc1cccs1)C1CCCC1`?
Casp6 inh: -4; Vif imaging: 51*; Myeloid diff MLP: inactive; T cell HTS: 599

What do the screens show for `CSc1nsc(/C=C/Nc2ccc(F)cc2F)c1C#N`?
Vif imaging: inconclusive; Myeloid diff MLP: active; T cell HTS: 180

How did Cc1ccc(S(=O)(=O)Cc2ccc(C(=O)O)o2)cc1 do in these assays?
Casp6 inh: 52*; Myeloid diff MLP: inactive; T cell HTS: 610

How did COCCn1c(-c2ccc(OC)cc2)nc2ccccc21 do in these assays?
Vif imaging: -10; Myeloid diff MLP: inactive; T cell HTS: 313

Results for C#CCOCCOCCOCCNc1nc(N2CCN(C(=O)CCCCCCCCCCNC(=O)[C@H]([C@@H](C)CC)n3cc(CCCCCN)nn3)CC2)nc(N2CCN(C(=O)CCCCCCCCCCNC(=O)[C@H]([C@@H](C)CC)n3cc(CCCCN=C(N)N)nn3)CC2)n1 ?
Vif imaging: active; Myeloid diff MLP: inactive; T cell HTS: 534

What do the screens show for `O=C(C[C@@H]1CC[C@H](NC(=O)Nc2cc(F)ccc2F)[C@@H](CO)O1)Nc1ccccc1`?
Casp6 inh: -3

Results for COc1ccc(/C=C2\SC(=O)NC2=S)cc1OC ?
Casp6 inh: 45*; Vif imaging: -2; Myeloid diff MLP: inconclusive; T cell HTS: 330

How did CC(C)CC(=O)NC(=S)Nc1ccc(N2CCOCC2)cc1 do in these assays?
Casp6 inh: -1; Vif imaging: 0; Myeloid diff MLP: active; T cell HTS: 202

Results for COc1ccc(CN2C(=O)C(C)Nc3ncnc(N4CCN(c5ccccn5)CC4)c32)cc1 (configuration not stated) ?
Casp6 inh: 7; Vif imaging: -5; Myeloid diff MLP: inactive; T cell HTS: 0.0*

What do the screens show for `O=C(O)C(c1ccccc1)N1C(=O)/C(=C\c2ccc(-c3ccccc3Cl)o2)SC1=S` (configuration not stated)?
Casp6 inh: 86*; Vif imaging: -4; Myeloid diff MLP: inactive; T cell HTS: 262

How did O=c1n(-c2ccccc2)c(=O)n2n1CC(COc1ccccc1)=C1[C@@H](c3ccccc3)OB(O)C[C@@H]12 do in these assays?
Casp6 inh: 1

How did COCC(=O)Nc1ccc2c(c1)[C@H]1C[C@@H](CC(=O)NCc3cccnc3)O[C@H](CO)[C@H]1O2 do in these assays?
Casp6 inh: 10

How did CCOc1ccc(OCC(=O)OCc2csc(CC(=O)Nc3ccccc3C)n2)cc1 do in these assays?
Casp6 inh: 2; Vif imaging: 19; Myeloid diff MLP: inactive; T cell HTS: 166

How did COCCn1c(SCCN2CCOCC2)nc2c1c(=O)[nH]c(=O)n2C do in these assays?
Casp6 inh: 36*; Vif imaging: -2; Myeloid diff MLP: inactive; T cell HTS: 181

Results for NC(Cc1ccc(Cl)cc1)c1csc(Nc2cc(NCCCO)ncn2)n1 (configuration not stated) ?
Casp6 inh: -8; Vif imaging: 9; Myeloid diff MLP: inactive

Results for N#C/C(=C(/O)COc1ccccc1)c1nc2ccccc2s1 ?
Casp6 inh: -2; Vif imaging: -14; Myeloid diff MLP: inactive; T cell HTS: 264
